Test system: CNS carcinoma cell
Assay: Cytotoxicity against human CNS cancer cells after 48 hrs by SRB assay
Assay type: functional
Details: not given
How it was run: (§1)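 NCI-60 screen: single-dose pass at 10^-5 M, then a five-concentration assay from 10^-9 to 10^-4 M (highest 100 μM). Exposure was 48 h under standard NCI protocols. GI50, TGI and LC50 were derived per cell line and averaged by subpanel. Repeated tests are the mean of two experiments.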

With O=C1Nc2ccccc2C1=Cc1c(-c2ccncc2)nc2sccn12 as the compound, how does the GI50 read?
The GI50 was 1.6 µM.

What about the TGI of the same compound?
Its TGI is 49.7 µM.

Which results are given for O=C1Nc2ccc(O)cc2/C1=C/c1c(-c2ccncc2)nc2sccn12?
GI50: 4.46 µM; TGI: 80.4 µM

Same assay, conditions: read-out: LC50 (the source's name)

Which CC50 does the source give for O=C1Nc2ccccc2C1=Cc1c(-c2ccncc2)nc2sccn12 here?
Its CC50 is 95 µM.

Test system: Melanoma cell line
Assay: Cytotoxicity against human melanoma cells after 48 hrs by SRB assay
Assay type: functional
Details: not given
How it was run: as §1

Which GI50 does the source give for O=C1Nc2ccccc2C1=Cc1c(-c2ccncc2)nc2sccn12 here?
The GI50 was 3.27 µM.

And the TGI?
Its TGI is 78.3 µM.

Which GI50 does the source give for O=C1Nc2ccc(O)cc2/C1=C/c1c(-c2ccncc2)nc2sccn12 here?
Its GI50 is 15.8 µM.

What about the TGI of the same compound?
Its TGI is 89.4 µM.

Same assay, conditions: read-out: LC50 (the source's name)

Which CC50 does the source give for O=C1Nc2ccccc2C1=Cc1c(-c2ccncc2)nc2sccn12 here?
The CC50 was 92.2 µM.

For O=C1Nc2ccc(O)cc2/C1=C/c1c(-c2ccncc2)nc2sccn12, which CC50 is on record?
Its CC50 is 99.1 µM.

Test system: Leukemia cell
Assay: Cytotoxicity against human leukemia cells after 48 hrs by SRB assay
Assay type: functional
Details: not given
How it was run: as §1

With O=C1Nc2ccccc2C1=Cc1c(-c2ccncc2)nc2sccn12 as the compound, how does the GI50 read?
The GI50 was 2.65 µM.

What about the TGI of the same compound?
The TGI was 92 µM.

For O=C1Nc2ccc(O)cc2/C1=C/c1c(-c2ccncc2)nc2sccn12, which GI50 is on record?
The GI50 was 10.1 µM.

And the TGI?
Its TGI is 67.6 µM.

Test system: NSCLC
Assay: Cytotoxicity against human NSCLC cells after 48 hrs by SRB assay
Assay type: functional
Details: not given
How it was run: as §1

With O=C1Nc2ccccc2C1=Cc1c(-c2ccncc2)nc2sccn12 as the compound, how does the GI50 read?
Its GI50 is 8.97 µM.

And the TGI?
The TGI was 82.4 µM.

For O=C1Nc2ccc(O)cc2/C1=C/c1c(-c2ccncc2)nc2sccn12, which GI50 is on record?
The GI50 was 21.2 µM.

And the TGI?
The TGI was 76.8 µM.

Test system: not listed separately
Assay: Cytotoxicity against human COLON cells after 48 hrs by SRB assay
Assay type: functional
Details: not given
How it was run: as §1

For O=C1Nc2ccccc2C1=Cc1c(-c2ccncc2)nc2sccn12, which GI50 is on record?
The GI50 was 0.68 µM.

What about the TGI of the same compound?
The TGI was 63.4 µM.

With O=C1Nc2ccc(O)cc2/C1=C/c1c(-c2ccncc2)nc2sccn12 as the compound, how does the GI50 read?
Its GI50 is 7.5 µM.

What about the TGI of the same compound?
The TGI was 93 µM.

Same assay, conditions: read-out: LC50 (the source's name)

Which CC50 does the source give for O=C1Nc2ccccc2C1=Cc1c(-c2ccncc2)nc2sccn12 here?
The CC50 was 94.3 µM.

Test system: Ovarian carcinoma cell
Assay: Cytotoxicity against human ovarian cancer cells after 48 hrs by SRB assay
Assay type: functional
Details: not given
How it was run: as §1

For O=C1Nc2ccccc2C1=Cc1c(-c2ccncc2)nc2sccn12, which GI50 is on record?
The GI50 was 2.34 µM.

And the LC50 (50% lethal concentration)?
The LC50 (50% lethal concentration) was 91.8 µM.

What about the TGI of the same compound?
The TGI was 61.3 µM.

Which GI50 does the source give for O=C1Nc2ccc(O)cc2/C1=C/c1c(-c2ccncc2)nc2sccn12 here?
The GI50 was 33.8 µM.

And the TGI?
The TGI was 86.2 µM.

Test system: Renal cancer cell line
Assay: Cytotoxicity against human renal cancer cells after 48 hrs by SRB assay
Assay type: functional
Details: not given
How it was run: as §1

Which GI50 does the source give for O=C1Nc2ccccc2C1=Cc1c(-c2ccncc2)nc2sccn12 here?
The GI50 was 14.9 µM.

And the LC50 (50% lethal concentration)?
Its LC50 (50% lethal concentration) is 92.4 µM.

What about the TGI of the same compound?
Its TGI is 73.2 µM.

Which results are given for O=C1Nc2ccc(O)cc2/C1=C/c1c(-c2ccncc2)nc2sccn12?
GI50: 43 µM; TGI: 90.1 µM

Test system: Prostatic carcinoma cell
Assay: Cytotoxicity against human prostate cancer cells after 48 hrs by SRB assay
Assay type: functional
Details: not given
How it was run: as §1

With O=C1Nc2ccccc2C1=Cc1c(-c2ccncc2)nc2sccn12 as the compound, how does the GI50 read?
Its GI50 is 1.1 µM.

With O=C1Nc2ccc(O)cc2/C1=C/c1c(-c2ccncc2)nc2sccn12 as the compound, how does the GI50 read?
The GI50 was 15 µM.

Test system: Breast carcinoma cell
Assay: Cytotoxicity against human breast cancer cells after 48 hrs by SRB assay
Assay type: functional
Details: not given
How it was run: as §1

Which results are given for O=C1Nc2ccccc2C1=Cc1c(-c2ccncc2)nc2sccn12?
GI50: 5.42 µM; TGI: 67.3 µM

Which GI50 does the source give for O=C1Nc2ccc(O)cc2/C1=C/c1c(-c2ccncc2)nc2sccn12 here?
The GI50 was 4.43 µM.

What about the TGI of the same compound?
Its TGI is 84.2 µM.

Target: T1, Tubulin (Bos taurus) (UniProt Q6B856+Q862L2+Q862F3)
Assay: Inhibition of [3H]colchicine binding to bovine brain tubulin at 5 uM after 20 mins relative to control
Details: not given
How it was run: (§2)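 Reaction mixtures held 1 μM tubulin, 5 μM [³H]colchicine and test compound at 5 or 50 μM. Read-out was percent inhibition of colchicine binding.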

For Cc1nc2sccn2c1-c1nc2sccn2c1C=C1C(=O)Nc2cc(Cl)ccc21, which inhibition is on record?
The inhibition was 15%.

Target: T1, Tubulin (Bos taurus)
Assay: Inhibition of [3H]colchicine binding to bovine brain tubulin at 50 uM after 20 mins relative to control
Details: not given
How it was run: as §2

Which inhibition does the source give for Cc1nc2sccn2c1-c1nc2sccn2c1C=C1C(=O)Nc2cc(Cl)ccc21 here?
Its inhibition is 28%.
